Results taken from ChEMBL document CHEMBL3792341, “Substituted quinazolinones as kinase inhibitors endowed with anti-fibrotic properties” (Eur J Med Chem, 2016).
The source made the active and inactive calls. The rule behind the calls is not given here.

Columns and labels:
[1] = Cytotoxicity against crohn's disease patient isolated ISEMF assessed as cell viability at 1 uM after 72 hrs by MTT assay; settings: human
Outline: (§1)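 MTT viability in primary human HSCs or ISEMFs seeded at 2 × 10³ cells/well. Cells were exposed to compound for 72 h, then to MTT 0.50 mg/ml for 4 h. Viability is expressed as % of the respective untreated cells. Triplicate per isolated cell batch.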

[2] = Reduction of COL1A1 mRNA expression in healthy human HSC cells at 1 uM by RT-PCR analysis; assay type: functional, cell-based
Outline: (§2)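 HSCs or ISEMFs were treated with compound for 24 h. Total RNA was extracted and DNase I-treated, then used for quantitative PCR of the target transcript. Values were normalized to 18S rRNA and relative change was calculated by the ΔΔCT method. Triplicate per isolated cell batch.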

[3] = target: Fibroblast growth factor receptor 1 (Homo sapiens) (UniProt P11362); assay: Inhibition of human FGFR1 using myelin basic protein as substrate at 1 uM measured after 20 mins at 30 degC by liquid scintillation counting method in presence of [gamma-32P]-ATP
Homo sapiens [4] = species on record: Homo sapiens; assay: Antiproliferative activity against VEGF induced crohn's disease patient isolated ISEMF at 1 uM after 72 hrs by carboxyfluorescein diacetate succinimidyl ester dye-based FACS flow cytometric method; assay type: functional
Outline: (§3)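 Primary human HSCs (from collagenase/pronase digests of non-pathological liver, Percoll gradient) or ISEMFs (from collagenase-digested gut biopsies, CD90-checked) were CFSE-loaded for 10 min at 37 °C in PBS with 0.1% BSA. Loading was quenched with 5 volumes of ice-cold medium. After 16 h, cells were washed and given compound plus 1 ng/ml VEGF for 72 h. Read-out was dye partitioning by flow cytometry, as % CFSE-positive cells. Duplicate per cell batch; mean ± SE.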

[5] = Cytotoxicity against human HSC cells assessed as cell viability at 1 uM after 72 hrs by MTT assay; assay type: cell-based; outline: as §1
[6] = target: T1, MAP kinase p38 (Homo sapiens) (UniProt O15264+Q15759+Q16539+P53778); assay: Inhibition of p38 MAPK phosphorylation in crohn's disease patient isolated ISEMF at 1 uM after 4 hrs by western blotting analysis
Outline: (§4)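 Primary human cells were treated with compound for 4 h. Lysates were made in RIPA buffer with phosphatase and protease inhibitors and cleared by centrifugation. Proteins were run on 10% SDS-PAGE and blotted to nitrocellulose. Blots were probed for phospho-p38 MAPK with an HRP secondary and ECL detection, then reprobed for total p38 MAPK as loading control. Duplicate experiments.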

Homo sapiens [7] = species on record: Homo sapiens; assay: Antiproliferative activity against VEGF induced healthy human ISEMF at 1 uM after 72 hrs by carboxyfluorescein diacetate succinimidyl ester dye-based FACS flow cytometric method; assay type: functional; outline: as §3
[8] = target: Platelet-derived growth factor receptor beta (Homo sapiens) (UniProt P09619); assay: Inhibition of human PDGFR-beta at 1 uM measured after 20 mins at 30 degC by liquid scintillation counting method in presence of [gamma-32P]-ATP
[9] = target: Tyrosine-protein kinase ABL1 (Homo sapiens) (UniProt P00519); assay: Inhibition of human Abl1 using myelin basic protein as substrate at 1 uM measured after 20 mins at 30 degC by liquid scintillation counting method in presence of [gamma-32P]-ATP
[10] = Reduction of COL1A1 mRNA expression in healthy human ISEMF at 1 uM by RT-PCR analysis; assay type: functional; outline: as §2
[11] = Reduction of COL1A1 mRNA expression in crohn's disease patient isolated ISEMF at 1 uM by RT-PCR analysis; assay type: functional; settings: Homo sapiens; outline: as §2
[12] = target: Serine/threonine-protein kinase mTOR (Homo sapiens) (UniProt P42345); assay: Inhibition of human mTOR using PHAS-1 as substrate at 1 uM measured after 20 mins at 30 degC by liquid scintillation counting method in presence of [gamma-32P]-ATP
[13] = target: Proto-oncogene tyrosine-protein kinase Src (Homo sapiens) (UniProt P12931); assay: Inhibition of human Src using myelin basic protein as substrate at 1 uM measured after 20 mins at 30 degC by liquid scintillation counting method in presence of [gamma-32P]-ATP
Homo sapiens [14] = species on record: Homo sapiens; assay: Inhibition of human PI3K using phosphatidylinositol 4,5-diphosphate as substrate at 1 uM measured after 20 mins at 30 degC by liquid scintillation counting method in presence of [gamma-32P]-ATP
[15] = target: Vascular endothelial growth factor receptor 2 (Homo sapiens) (UniProt P35968); assay: Inhibition of human KDR using […] as substrate at 1 uM measured after 20 mins at 30 degC by liquid scintillation counting method in presence of [gamma-32P]-ATP
[16] = Cytotoxicity against healthy human ISEMF assessed as cell viability at 1 uM after 72 hrs by MTT assay; outline: as §1
HSC = assay: Antiproliferative activity against VEGF induced human HSC cells at 1 uM after 72 hrs by carboxyfluorescein diacetate succinimidyl ester dye-based FACS flow cytometric method; assay type: functional, cell-based; outline: as §3
[17] = target: T1, MAP kinase p38 (Homo sapiens); assay: Inhibition of p38 MAPK phosphorylation in human HSC cells at 1 uM after 4 hrs by western blotting analysis; assay type: cell-based; outline: as §4
[18] = Reduction of FN1 mRNA expression in healthy human ISEMF at 1 uM by RT-PCR analysis; assay type: functional; outline: as §2
[19] = Reduction of FN1 mRNA expression in crohn's disease patient isolated ISEMF at 1 uM by RT-PCR analysis; assay type: functional; settings: Homo sapiens; outline: as §2
[20] = Reduction of TIMP1 mRNA expression in crohn's disease patient isolated ISEMF at 1 uM by RT-PCR analysis; assay type: functional; settings: Homo sapiens; outline: as §2
[21] = Reduction of TIMP1 mRNA expression in healthy human ISEMF at 1 uM by RT-PCR analysis; assay type: functional; outline: as §2
[22] = Reduction of FN1 mRNA expression in human HSC cells at 1 uM by RT-PCR analysis; assay type: functional, cell-based; outline: as §2
[23] = Reduction of TIMP1 mRNA expression in human HSC cells at 1 uM by RT-PCR analysis; assay type: functional, cell-based; outline: as §2

Chain of Vascular endothelial growth factor receptor 2 (Homo sapiens) (P35968 whole entry): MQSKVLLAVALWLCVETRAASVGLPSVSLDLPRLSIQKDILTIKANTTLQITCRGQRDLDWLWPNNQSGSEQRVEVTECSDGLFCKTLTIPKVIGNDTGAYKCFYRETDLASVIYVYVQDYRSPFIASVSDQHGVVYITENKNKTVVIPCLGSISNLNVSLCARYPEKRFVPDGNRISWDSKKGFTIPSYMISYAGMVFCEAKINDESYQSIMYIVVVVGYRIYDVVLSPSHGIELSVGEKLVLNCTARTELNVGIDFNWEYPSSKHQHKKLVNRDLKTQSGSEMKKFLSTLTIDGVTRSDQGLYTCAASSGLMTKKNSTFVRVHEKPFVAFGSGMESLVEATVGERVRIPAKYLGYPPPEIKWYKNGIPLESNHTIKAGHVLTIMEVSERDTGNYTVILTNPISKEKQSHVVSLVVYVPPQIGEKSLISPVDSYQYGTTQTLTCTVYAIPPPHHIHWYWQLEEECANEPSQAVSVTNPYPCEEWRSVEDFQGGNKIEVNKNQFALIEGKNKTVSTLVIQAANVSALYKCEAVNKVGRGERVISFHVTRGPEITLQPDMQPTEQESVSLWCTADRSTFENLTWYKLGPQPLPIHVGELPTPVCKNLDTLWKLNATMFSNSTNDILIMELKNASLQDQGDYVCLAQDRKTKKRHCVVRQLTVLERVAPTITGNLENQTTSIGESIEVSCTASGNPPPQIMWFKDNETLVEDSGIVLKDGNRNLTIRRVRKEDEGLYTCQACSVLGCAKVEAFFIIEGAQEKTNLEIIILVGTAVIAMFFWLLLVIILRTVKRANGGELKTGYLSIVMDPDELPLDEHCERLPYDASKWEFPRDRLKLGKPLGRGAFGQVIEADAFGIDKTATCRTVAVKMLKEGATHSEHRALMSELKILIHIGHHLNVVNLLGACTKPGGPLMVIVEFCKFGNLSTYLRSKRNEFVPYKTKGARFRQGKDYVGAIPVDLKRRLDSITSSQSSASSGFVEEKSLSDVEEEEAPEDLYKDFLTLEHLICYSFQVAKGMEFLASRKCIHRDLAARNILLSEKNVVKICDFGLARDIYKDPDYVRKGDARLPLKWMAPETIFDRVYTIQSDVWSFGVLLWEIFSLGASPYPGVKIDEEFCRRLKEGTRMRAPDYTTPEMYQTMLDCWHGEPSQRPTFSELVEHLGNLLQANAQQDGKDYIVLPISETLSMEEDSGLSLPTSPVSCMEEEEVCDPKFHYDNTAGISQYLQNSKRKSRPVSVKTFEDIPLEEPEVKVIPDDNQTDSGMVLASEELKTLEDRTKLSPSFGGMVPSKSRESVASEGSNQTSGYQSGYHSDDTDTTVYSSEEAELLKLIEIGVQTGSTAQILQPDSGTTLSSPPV
Chain of Platelet-derived growth factor receptor beta (Homo sapiens) (P09619 whole entry): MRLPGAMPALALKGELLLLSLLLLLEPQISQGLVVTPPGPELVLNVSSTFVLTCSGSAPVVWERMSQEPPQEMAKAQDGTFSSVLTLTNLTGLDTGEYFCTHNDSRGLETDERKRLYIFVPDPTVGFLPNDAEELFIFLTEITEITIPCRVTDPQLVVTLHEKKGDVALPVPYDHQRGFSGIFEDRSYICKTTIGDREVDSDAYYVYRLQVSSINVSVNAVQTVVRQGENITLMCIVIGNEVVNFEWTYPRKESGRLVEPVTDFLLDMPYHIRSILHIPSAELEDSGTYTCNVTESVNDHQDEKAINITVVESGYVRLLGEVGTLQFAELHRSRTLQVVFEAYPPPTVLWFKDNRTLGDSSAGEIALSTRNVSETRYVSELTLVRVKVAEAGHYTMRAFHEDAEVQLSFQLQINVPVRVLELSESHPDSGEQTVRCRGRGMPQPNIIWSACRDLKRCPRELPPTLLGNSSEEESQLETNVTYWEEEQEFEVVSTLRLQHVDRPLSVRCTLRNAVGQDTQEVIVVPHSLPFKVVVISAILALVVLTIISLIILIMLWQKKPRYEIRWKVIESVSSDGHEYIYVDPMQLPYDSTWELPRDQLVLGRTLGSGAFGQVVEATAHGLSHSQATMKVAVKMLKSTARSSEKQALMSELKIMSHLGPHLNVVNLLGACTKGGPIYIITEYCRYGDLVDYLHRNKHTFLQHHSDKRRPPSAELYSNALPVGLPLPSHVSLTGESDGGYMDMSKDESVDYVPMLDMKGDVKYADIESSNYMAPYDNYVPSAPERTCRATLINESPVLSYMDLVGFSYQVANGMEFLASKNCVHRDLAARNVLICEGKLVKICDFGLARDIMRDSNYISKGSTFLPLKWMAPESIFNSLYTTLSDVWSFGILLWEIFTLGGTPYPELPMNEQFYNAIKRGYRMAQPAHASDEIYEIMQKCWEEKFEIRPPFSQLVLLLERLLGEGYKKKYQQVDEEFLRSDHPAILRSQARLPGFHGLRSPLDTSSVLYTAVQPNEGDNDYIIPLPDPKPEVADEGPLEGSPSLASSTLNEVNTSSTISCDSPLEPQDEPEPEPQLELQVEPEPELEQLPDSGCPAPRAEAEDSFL
Chain of Fibroblast growth factor receptor 1 (Homo sapiens) (P11362 22-822 limits assumed): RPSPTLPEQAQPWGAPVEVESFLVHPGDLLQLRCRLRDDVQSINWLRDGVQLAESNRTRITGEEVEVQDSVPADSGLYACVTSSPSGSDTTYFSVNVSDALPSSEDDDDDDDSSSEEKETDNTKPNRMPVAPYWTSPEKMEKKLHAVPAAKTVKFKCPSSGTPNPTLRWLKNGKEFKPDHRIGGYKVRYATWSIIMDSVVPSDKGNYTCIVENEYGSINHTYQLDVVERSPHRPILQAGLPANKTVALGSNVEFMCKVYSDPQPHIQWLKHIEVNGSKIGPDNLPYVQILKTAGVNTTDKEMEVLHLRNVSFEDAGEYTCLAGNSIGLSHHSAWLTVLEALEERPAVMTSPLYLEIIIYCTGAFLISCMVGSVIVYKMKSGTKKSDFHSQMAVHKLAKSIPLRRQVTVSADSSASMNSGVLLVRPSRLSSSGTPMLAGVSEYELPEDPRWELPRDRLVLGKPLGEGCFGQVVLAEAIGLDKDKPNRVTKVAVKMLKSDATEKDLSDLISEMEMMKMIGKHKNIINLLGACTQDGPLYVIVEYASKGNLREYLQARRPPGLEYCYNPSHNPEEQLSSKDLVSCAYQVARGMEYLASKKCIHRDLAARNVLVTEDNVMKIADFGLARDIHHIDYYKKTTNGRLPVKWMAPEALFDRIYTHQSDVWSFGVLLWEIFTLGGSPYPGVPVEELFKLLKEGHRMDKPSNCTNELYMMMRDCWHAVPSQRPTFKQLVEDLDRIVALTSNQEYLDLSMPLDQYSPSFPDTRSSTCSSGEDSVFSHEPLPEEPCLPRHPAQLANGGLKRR
Chain of Proto-oncogene tyrosine-protein kinase Src (Homo sapiens) (P12931 2-536 limits assumed): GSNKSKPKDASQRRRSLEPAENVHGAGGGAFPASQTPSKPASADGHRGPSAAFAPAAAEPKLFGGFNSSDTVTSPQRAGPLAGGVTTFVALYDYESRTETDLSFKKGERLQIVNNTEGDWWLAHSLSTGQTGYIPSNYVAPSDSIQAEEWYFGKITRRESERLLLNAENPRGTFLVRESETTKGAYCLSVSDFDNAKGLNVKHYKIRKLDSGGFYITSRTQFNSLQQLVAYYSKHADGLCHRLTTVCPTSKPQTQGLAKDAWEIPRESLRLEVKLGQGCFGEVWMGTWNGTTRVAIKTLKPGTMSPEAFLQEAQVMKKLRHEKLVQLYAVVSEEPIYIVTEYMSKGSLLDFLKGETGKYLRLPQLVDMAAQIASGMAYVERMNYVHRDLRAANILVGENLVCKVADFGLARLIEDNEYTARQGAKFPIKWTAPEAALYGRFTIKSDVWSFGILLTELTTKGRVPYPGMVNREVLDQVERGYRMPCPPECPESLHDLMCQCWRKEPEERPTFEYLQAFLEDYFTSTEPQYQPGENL
Chain of Tyrosine-protein kinase ABL1 (Homo sapiens) (P00519 whole entry): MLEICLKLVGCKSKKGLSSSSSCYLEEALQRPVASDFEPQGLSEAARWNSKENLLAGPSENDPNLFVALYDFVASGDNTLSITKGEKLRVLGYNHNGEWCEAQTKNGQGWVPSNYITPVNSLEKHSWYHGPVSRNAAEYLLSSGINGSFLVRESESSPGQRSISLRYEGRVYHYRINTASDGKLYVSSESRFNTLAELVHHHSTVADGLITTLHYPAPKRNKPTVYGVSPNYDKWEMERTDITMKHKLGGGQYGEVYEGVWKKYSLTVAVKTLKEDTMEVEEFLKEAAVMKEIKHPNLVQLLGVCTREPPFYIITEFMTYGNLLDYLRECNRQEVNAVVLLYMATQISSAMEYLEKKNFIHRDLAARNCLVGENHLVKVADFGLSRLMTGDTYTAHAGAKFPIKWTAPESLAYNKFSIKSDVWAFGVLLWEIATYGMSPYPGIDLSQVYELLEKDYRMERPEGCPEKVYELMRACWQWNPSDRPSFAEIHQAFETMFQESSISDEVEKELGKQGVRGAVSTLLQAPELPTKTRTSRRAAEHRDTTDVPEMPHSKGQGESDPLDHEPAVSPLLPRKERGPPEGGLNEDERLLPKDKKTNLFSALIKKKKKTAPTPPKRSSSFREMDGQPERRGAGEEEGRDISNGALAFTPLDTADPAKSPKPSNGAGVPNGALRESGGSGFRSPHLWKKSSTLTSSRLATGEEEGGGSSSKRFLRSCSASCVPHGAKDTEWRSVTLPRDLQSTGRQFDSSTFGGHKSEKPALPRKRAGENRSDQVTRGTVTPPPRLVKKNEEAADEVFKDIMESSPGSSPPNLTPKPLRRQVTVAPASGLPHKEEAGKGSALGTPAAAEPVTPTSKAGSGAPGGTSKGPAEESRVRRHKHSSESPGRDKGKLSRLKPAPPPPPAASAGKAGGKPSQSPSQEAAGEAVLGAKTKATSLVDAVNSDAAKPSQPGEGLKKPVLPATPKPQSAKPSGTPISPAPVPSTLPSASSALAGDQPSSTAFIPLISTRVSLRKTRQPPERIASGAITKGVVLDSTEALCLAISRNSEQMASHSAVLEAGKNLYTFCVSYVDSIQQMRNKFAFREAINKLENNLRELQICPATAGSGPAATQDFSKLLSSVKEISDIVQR

inhibition [3] [%]	inhibition [6]	inhibition [8] [%]	inhibition [9] [%]	inhibition [12] [%]	inhibition [13] [%]	inhibition (Homo sapiens [14]) [%]	inhibition [15] [%]	inhibition [17]	Compound	Activity [1]	Activity (Homo sapiens [4])	Activity [5]	Activity (Homo sapiens [7])	Activity [16]	Activity (HSC)	also measured
8	Active	0	0	33	0	5	44	Active	COc1cc2ncn(CC(O)c3ccc(Br)cc3)c(=O)c2cc1OC (centres undefined)	Non-toxic	Active	Non-toxic	Active	Non-toxic	Active	Activity [2]: Active; Activity [10]: Active; Activity [11]: Active
13	Active	37	0	30	3	25	24	Active	COc1cc2ncn(Cc3cccnc3Br)c(=O)c2cc1OC	Non-toxic	Active	Non-toxic	Active	Non-toxic	Active	Activity [18]: inactive; Activity [19]: Active; Activity [20]: Active; Activity [21]: inactive; Activity [22]: Active; Activity [23]: Active
